Source: ChEMBL document CHEMBL3400037, “Bis-3-chloropiperidines containing bridging lysine linkers: Influence of side chain structure on DNA alkylating activity” (Bioorg Med Chem, 2015)
Activity calls are given as the source filed them. The rule behind the calls is not given here.

What was measured:
Escherichia coli [1] = experiment: Induction of Escherichia coli supercoiled plasmid pBR322 DNA cleavage at 0.5 uM to 50 uM after 24 hrs using ethidium bromide by gel electrophoresis
How it was run: (§1)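 Supercoiled pBR322 (3.5 nM) exposed to agent at 24 h at ambient temperature in BPE buffer, pH 7.4; chlorambucil as control. Supercoiled, open-circular and linear forms separated by 1% agarose electrophoresis in 1× TAE, ethidium bromide-stained, with supercoiled, linear (EcoRI-cut) and nicked plasmid controls.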

Escherichia coli [2] = experiment: Induction of Escherichia coli supercoiled plasmid pBR322 DNA cleavage at 0.5 uM to 50 uM after 3 hrs at 37 degC using ethidium bromide by gel electrophoresis
How it was run: (§2)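 Supercoiled pBR322 (3.5 nM) incubated with agent at 0.5, 5 or 50 µM for 3 h at 37 °C in bisphosphate–EDTA (BPE) buffer, pH 7.4; chlorambucil 50 µM as control. Dilutions freshly made in water from 8 mM DMSO stock. Forms resolved on 1% agarose in 1× TAE, ethidium bromide-stained; supercoiled, EcoRI-linearised and nicked open-circular plasmid as markers.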

[3] = Induction of alkylation of 5'-FAM-labeled scrambled duplex oligonucleotide DNA (unknown origin) at guanine residues at 5 to 50 uM after 24 hrs by sequencing gel analysis
[4] = Reactive aziridinium ion formation in distilled water assessed as electrophilic aziridinium formation at 80 uM at 37 degC after 15 mins by ESI-MS analysis; assay type: physicochemical; conditions: buffer, 0.25 h
How it was run: (§3)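 An 80 µM solution of agent in distilled water was kept at 37 °C. Aliquots were taken at 0, 15, 30, 45, 60 and 120 min, diluted with methanol and analysed by ESI-MS for hydroxyl-substituted and aziridinium ion species.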

[5] = Reactive aziridinium ion formation in distilled water assessed as dihydroxyl substituted product formation at 80 uM at 37 degC after 15 mins by ESI-MS analysis; assay type: physicochemical; conditions: buffer, 0.25 h; how it was run: as §3
Escherichia coli [6] = experiment: Induction of Escherichia coli supercoiled plasmid pBR322 DNA cleavage at 5 uM after 3 hrs at 37 degC using ethidium bromide by gel electrophoresis
How it was run: (§4)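 Supercoiled pBR322 (3.5 nM) incubated with agent at 0.5, 5 or 50 µM in BPE buffer pH 7.4 for 3 h at 37 °C. Agent diluted fresh in water from DMSO stock. Products resolved on 1% agarose gel in 1× TAE and stained with ethidium bromide. Controls on gel were supercoiled, EcoRI-linearised and open circular plasmid markers. Chlorambucil at 50 µM was the reference agent.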

Escherichia coli [7] = experiment: Induction of Escherichia coli supercoiled plasmid pBR322 DNA cleavage at 0.5 uM after 3 hrs at 37 degC using ethidium bromide by gel electrophoresis; how it was run: as §4
Escherichia coli [8] = experiment: Induction of Escherichia coli supercoiled plasmid pBR322 DNA cleavage at 50 uM after 24 hrs using ethidium bromide by gel electrophoresis
How it was run: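 Supercoiled pBR322 (3.5 nM) incubated with agent in BPE buffer pH 7.4 at ambient temperature for 24 h. Products resolved on 1% agarose gel in 1× TAE and stained with ethidium bromide. Supercoiled, linear and open circular plasmid markers were run alongside.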

Escherichia coli [9] = experiment: Induction of Escherichia coli supercoiled plasmid pBR322 DNA cleavage at 50 uM after 3 hrs at 37 degC using ethidium bromide by gel electrophoresis; how it was run: as §4
Escherichia coli [10] = experiment: Binding affinity to Escherichia coli supercoiled plasmid pBR322 DNA at 50 uM after 24 hrs using ethidium bromide by gel electrophoresis; how it was run: as §1
Escherichia coli [11] = experiment: Binding affinity to Escherichia coli supercoiled plasmid pBR322 DNA at 50 uM after 3 hrs at 37 degC using ethidium bromide by gel electrophoresis; how it was run: as §2

| Structure (SMILES) | Activity (Escherichia coli [2]) | Activity [3] | Activity (Escherichia coli [7]) | also measured |
| --- | --- | --- | --- | --- |
| CC1(C)CC(Cl)CN(CCCC[C@@H](C(=O)OCCc2ccccc2)N2CC(Cl)CC(C)(C)C2)C1 (stereo partly drawn) | Active | Active |  | Activity (Escherichia coli [1]): Active |
| COC(=O)[C@H](CCCCN1CC(Cl)CC(C)(C)C1)N1CC(Cl)CC(C)(C)C1 (stereo partly drawn) | Active | Active |  | Activity (Escherichia coli [1]): Active; Activity [4]: Active; Activity [5]: Active; Activity (Escherichia coli [6]): Active |
| CC1(C)CC(Cl)CN(CCCCN2CC(Cl)CC(C)(C)C2)C1 (stereo not drawn) |  |  | Active |  |
| CC1(C)CC(Cl)CN(CCCN2CC(Cl)CC(C)(C)C2)C1 (stereo not drawn) |  |  | Active |  |
| CC1(C)CC(Cl)CN(CCCCCN2CC(Cl)CC(C)(C)C2)C1 (stereo not drawn) |  |  | Active |  |
| CC1(C)CC(Cl)CN(CCCC[C@@H](C(=O)OCc2ccccc2)N2CC(Cl)CC(C)(C)C2)C1 (stereo partly drawn) | Active | Active |  | Activity (Escherichia coli [1]): Active |
| O=C(O)CCCc1ccc(N(CCCl)CCCl)cc1 |  |  |  | Activity (Escherichia coli [8]): inactive; Activity (Escherichia coli [9]): inactive |
| CC1(C)CC(Cl)CN(CCCCCCN2CC(Cl)CC(C)(C)C2)C1 (stereo not drawn) |  |  | Active |  |
| COc1ccc(OC(=O)[C@H](CCCCN2CC(Cl)CC(C)(C)C2)N2CC(Cl)CC(C)(C)C2)c2ccccc12 (stereo partly drawn) | inactive | Active |  | Activity (Escherichia coli [10]): Active; Activity (Escherichia coli [11]): Active |
| CC1(C)CC(Cl)CN(CCCC[C@@H](C(=O)OCCCc2ccccc2)N2CC(Cl)CC(C)(C)C2)C1 (stereo partly drawn) | inactive | Active |  |  |
| CC1(C)CC(Cl)CN(CCCC[C@@H](C(=O)Oc2cccc3ccccc23)N2CC(Cl)CC(C)(C)C2)C1 (stereo partly drawn) | inactive | Active |  | Activity (Escherichia coli [10]): Active; Activity (Escherichia coli [11]): Active |
